The values below come from article PMC3306175 (Journal of Immunology (Baltimore, Md. : 1950), 2009).

Experiment [1] relates to gliadin-reactive intestinal T cell lines (iTCLs) from HLA-DQ2+ celiac patients. The experiment in a line: IFN-γ production. It counts as cell-based, human. The conditions noted are these: for Hierarchical clustering by intensity of IFN-γ responses (OD peptide / OD medium): 14 patients, Cluster 3.0, Pearson correlation; for IFN-γ response (in words): peptide 30 μg/ml; for Potency in eliciting T cell responses relative to 33-mer: polyclonal iTCLs or peptide-specific TCCs; for Number of patients whose iTCL recognized the peptide (positive IFN-γ response) / Percentage of patients recognizing the peptide: 14 adult HLA-DQ2+ CD patients, positive = IFN-γ at least twice medium alone. Summed up: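 iTCLs grown from collagenase-digested jejunal explants in X-Vivo15 with 5% AB serum, stimulated with irradiated PBMC, TG2-deamidated PT-gliadin (50 μg/ml) and IL-15 (10 ng/ml). T cells (3 × 10^4) were incubated with autologous EBV-B cells (6 × 10^4) and TG2-treated peptides (30 μg/ml; 37°C, 4 h, pH 6.8). IFN-γ was measured by ELISA at 48 h. Positive response: ≥2× medium. OD ratios were row/column-normalised, then clustered. Duplicates, ≥3 experiments.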

Experiment [2] concerns DQ2-α-I/III-specific T cell clones from patient CD230204. The experiment in a line: IFN-γ and proliferative responses of 17-mer-specific intestinal T cell clones. Format: cell-based, human. The conditions noted are these: TCCs from patient CD230204; peptide 30 μg/ml (8–19 μM). Summed up:
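T cell clones were derived from the patient's intestinal T cell line by limiting dilution with irradiated allogeneic PBMC, B-LCL and PHA. Peptides were deamidated with TG2 (1:1, 4 h, 37°C, Tris-HCl pH 6.8, CaCl2, NaCl, DTT). Each clone (1 × 10^4) was cultured with autologous B-LCL. IFN-γ ELISA on 48 h supernatants; proliferation by [3H]thymidine added for a further 16 h. Duplicates.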

The test system of experiment [3] is DQ2-α-I/III- or DQ2-α-II-specific intestinal T cells. The experiment in a line: Dose-response assays with peptide-pulsed irradiated APCs on iTCLs and TCCs. It counts as cell-based, human. A digest of the protocol: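 Autologous B-LCL APCs, irradiated, pulsed overnight at 37°C with 10-fold increasing doses of peptide. Peptide deamidated beforehand with TG2 (1:1 enzyme/substrate, 4 h, 37°C, Tris-HCl pH 6.8 with CaCl2, NaCl, DTT). APCs washed before adding T cells (3 × 10^4 iTCL or 1 × 10^4 TCC). IFN-γ ELISA on 48 h supernatants. Mean of duplicates; three separate experiments.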

For experiment [4], the system named is iTCLs from patient CD041051. The experiment in a line: HLA restriction with anti-HLA-DR and anti-HLA-DQ blocking mAbs. It counts as cell-based, human. To be noted: peptide 15 μM; anti-HLA-DR and anti-HLA-DQ mAbs 10 μg/ml. A digest of the protocol:
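Intestinal T cell lines came from collagenase-digested mucosal explants, expanded with irradiated PBMC, TG2-deamidated peptic-tryptic gliadin (50 μg/ml) and IL-15. For the assay, B-LCL APCs were preincubated 10 min with anti-HLA-DR (clone L243) or anti-HLA-DQ (clone SPV-L3) before peptide. T cells were then added. IFN-γ was measured by ELISA in 48 h supernatants. Duplicate wells, at least three independent experiments.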

The target in experiment [5] is purified HLA-DQ2 molecules (Homo sapiens, UniProt P01909+P01920). Nature of the experiment: HLA-DQ2 binding assay. The conditions noted are these: read-out: IC50 of binding to purified HLA-DQ2; TG2-deamidated peptides; inhibition of 0.1–1 nM 125I-radiolabeled probe peptide binding to purified HLA-DQ2 (5–500 nM), 48 h in PBS; three or more independent assays.

Peptide text beside a SMILES is read from it.

purified HLA-DQ2 molecules, sequence (P01920 33-261, other chains not shown): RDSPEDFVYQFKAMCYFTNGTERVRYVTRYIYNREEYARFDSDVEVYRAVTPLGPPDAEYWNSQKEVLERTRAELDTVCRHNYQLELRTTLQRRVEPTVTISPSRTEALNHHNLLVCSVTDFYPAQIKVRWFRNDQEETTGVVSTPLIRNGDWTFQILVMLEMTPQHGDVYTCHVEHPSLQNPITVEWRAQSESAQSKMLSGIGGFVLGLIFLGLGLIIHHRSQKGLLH

With LQPQQPFPQQPQQPYPQQPQ [DQ2-γ-V], the “Hierarchical clustering by intensity of IFN-γ responses (OD peptide / OD medium)” value in experiment [1] is reported as “low intensity of IFN-γ responses”. For the same compound, in experiment [1] (iTCL of patient CD230204), the “IFN-γ response (in words)” value is reported as “weakly”.
With QLQPFPQPQLPYPQPQP [17-mer], in experiment [1], the “Hierarchical clustering by intensity of IFN-γ responses (OD peptide / OD medium)” value was “strongest and more consistent responses”; the “Potency in eliciting T cell responses relative to 33-mer” value is “as potent as 33-mer”. The “IFN-γ response (in words)” value in experiment [1] (iTCL of patient CD090401) is on record as “very high levels of IFN-γ”. For the same compound, the “IFN-γ production and proliferation of 17-mer-specific T cell clones” value (shortened to “IFN-γ production and proliferation”) in experiment [2] is “produced high levels of IFN-γ and proliferated”.
As to `CC(C)C[C@H](NC(=O)[C@H](CCC(=O)O)NC(=O)[C@@H]1CCCN1C(=O)[C@H](CCC(N)=O)NC(=O)[C@@H]1CCCN1C(=O)[C@H](Cc1ccc(O)cc1)NC(=O)[C@@H]1CCCN1C(=O)[C@H](CCC(N)=O)NC(=O)[C@@H]1CCCN1C(=O)[C@@H](N)CCC(N)=O)C(=O)N1CCC[C@H]1C(=O)N[C@@H](Cc1ccc(O)cc1)C(=O)N1CCC[C@H]1C(=O)N[C@@H](CCC(N)=O)C(=O)N1CCC[C@H]1C(=O)N[C@@H](CCC(N)=O)C(=O)N1CCC[C@H]1C(=O)N[C@@H](Cc1ccccc1)C(=O)O` [18-mer] (H-QPQPYPQPELPYPQPQPF-OH), the “Hierarchical clustering by intensity of IFN-γ responses (OD peptide / OD medium)” value in experiment [1] was “strongest and more consistent responses”. The “IFN-γ response (in words)” value in experiment [1] (iTCL of patient CD090401) is “very high levels of IFN-γ”.
As to PFPQQPQQPYPQQPQ [DQ2-γ-III], in experiment [1], the “Hierarchical clustering by intensity of IFN-γ responses (OD peptide / OD medium)” value is on record as “low intensity of IFN-γ responses”. For the same compound, the “IFN-γ response (in words)” value in experiment [1] (iTCL of patient CD061204) is listed as “recognizing”; in experiment [1] (iTCL of patient CD090401) it was “recognized”.
With PQPQPFPPQLPYPQPQS [AG12], in experiment [1], the “Hierarchical clustering by intensity of IFN-γ responses (OD peptide / OD medium)” value was “low intensity of IFN-γ responses”. Moreover, the “IFN-γ response (in words)” value in experiment [1] (iTCL of patient CD090401) is “recognized”.
On to QIPQQQQIPQQPQQF [Glu-5], for which, in experiment [1] (iTCL of patient CD090401), the “IFN-γ response (in words)” value is listed as “weak IFN-γ response”.
For `CC(C)C[C@H](NC(=O)[C@H](CCC(N)=O)NC(=O)[C@@H](N)CC(C)C)C(=O)N[C@@H](CCC(N)=O)C(=O)N1CCC[C@H]1C(=O)N[C@@H](Cc1ccccc1)C(=O)N1CCC[C@H]1C(=O)N[C@@H](CCC(N)=O)C(=O)N1CCC[C@H]1C(=O)N[C@@H](CCC(=O)O)C(=O)N[C@@H](CC(C)C)C(=O)N1CCC[C@H]1C(=O)N[C@@H](Cc1ccc(O)cc1)C(=O)O` [13-mer] (H-LQLQPFPQPELPY-OH), the “Potency in activating DQ2-α-II-specific iTCLs (dose-response)” value in experiment [3] (iTCLs from CD041051, APCs pulsed overnight with 10-fold increasing doses of TG2-deamidated peptide) is “weak stimulatory capacity and only at very high concentration (10 μM)”. Also, the “Number of patients whose iTCL recognized the peptide (positive IFN-γ response)” value (from here on “Number”) in experiment [1] was “five”. Further, the “Hierarchical clustering by intensity of IFN-γ responses (OD peptide / OD medium)” value in experiment [1] was “strongest and more consistent responses”. Besides, the “IFN-γ response (in words)” value is reported as “weak IFN-γ production” in experiment [1] (iTCL of patient CD041051) and “very high levels of IFN-γ” in experiment [1] (iTCL of patient CD090401).
PQLPQFLQPQPYPQPQLPYPQPQPF [25-mer]: in experiment [1], the “Hierarchical clustering by intensity of IFN-γ responses (OD peptide / OD medium)” value was “strongest and more consistent responses”; the “Potency in eliciting T cell responses relative to 33-mer” value is reported as “as potent as 33-mer”.
For the compound GQGIIQPQQPAQLIR [DQ2-γ-II], the “Hierarchical clustering by intensity of IFN-γ responses (OD peptide / OD medium)” value in experiment [1] is given as “low intensity of IFN-γ responses”. Also, the “IFN-γ response (in words)” value in experiment [1] (iTCL of patient CD061204) is “recognizing”.
With QPQQPFPQPQQPFPWQP [DQ2-ω-1], the “HLA restriction of recognition” value in experiment [4] is recorded as “restricted by HLA-DQ2”. In experiment [3] (iTCLs from patient CD041051), the “IFN-γ production at 10-fold increased concentrations of peptide” value is given as “retained stimulatory activity even at low concentrations”. Further, in experiment [1], the “Number” value is reported as “five”. In experiment [1], the “Percentage of patients recognizing the peptide” value is 35%. Besides, the “Hierarchical clustering by intensity of IFN-γ responses (OD peptide / OD medium)” value in experiment [1] was “strongest and more consistent responses”. Besides, the “IFN-γ response (in words)” value is listed as “very high” in experiment [1] (iTCL of patient CD041051), “intermediate IFN-γ levels” in experiment [1] (iTCL of patient CD090401) and “responded” in experiment [1] (iTCL of patient CD130406). Moreover, the “IFN-γ production and proliferation” value in experiment [2] is recorded as “no cross-reactivity occurred”.
Take PQQPQQSFPQQQQPA [DQ2-γ-I]: in experiment [1], the “Number” value stood at 5 patients and the “Hierarchical clustering by intensity of IFN-γ responses (OD peptide / OD medium)” value is “low intensity of IFN-γ responses”. Also, the “IFN-γ response (in words)” value in experiment [1] (iTCL of patient CD230204) was “weakly”.
For the compound QQPPFSQQQQSPFSQ [Glt-156], the “Number” value in experiment [1] is given as “no intestinal T cell response”.
Take QLQPFPQPTLPYPQPQS [T65]: in experiment [1], the “Number” value is reported as “four”; the “Hierarchical clustering by intensity of IFN-γ responses (OD peptide / OD medium)” value is “strongest and more consistent responses”. Also, in experiment [1] (iTCL of patient CD090401), the “IFN-γ response (in words)” value is “recognized”.
For `CC(C)C[C@H](NC(=O)[C@H](CCC(N)=O)NC(=O)[C@@H](N)CC(C)C)C(=O)N[C@@H](CCC(N)=O)C(=O)N1CCC[C@H]1C(=O)N[C@@H](Cc1ccccc1)C(=O)N1CCC[C@H]1C(=O)N[C@@H](CCC(N)=O)C(=O)N1CCC[C@H]1C(=O)N[C@@H](CCC(N)=O)C(=O)N[C@@H](CC(C)C)C(=O)N1CCC[C@H]1C(=O)N[C@@H](Cc1ccc(O)cc1)C(=O)N1CCC[C@H]1C(=O)N[C@@H](CCC(N)=O)C(=O)N1CCC[C@H]1C(=O)N[C@@H](CCC(N)=O)C(=O)N[C@@H](CC(C)C)C(=O)N1CCC[C@H]1C(=O)N[C@@H](Cc1ccc(O)cc1)C(=O)N1CCC[C@H]1C(=O)N[C@@H](CCC(N)=O)C(=O)N1CCC[C@H]1C(=O)N[C@@H](CCC(N)=O)C(=O)N[C@@H](CC(C)C)C(=O)N1CCC[C@H]1C(=O)N[C@@H](Cc1ccc(O)cc1)C(=O)N1CCC[C@H]1C(=O)N[C@@H](CCC(N)=O)C(=O)N1CCC[C@H]1C(=O)N[C@@H](CCC(N)=O)C(=O)N1CCC[C@H]1C(=O)N[C@@H](Cc1ccccc1)C(=O)O` [33-mer] (H-LQLQPFPQPQLPYPQPQLPYPQPQLPYPQPQPF-OH; N-terminus and C-terminus assumed), the concentration for half-maximal inhibition (IC50) in experiment [5] came to 44 nM. In experiment [1], the “Number” value is listed as 7 patients; the “Percentage of patients recognizing the peptide” value is recorded as 50%; the “Hierarchical clustering by intensity of IFN-γ responses (OD peptide / OD medium)” value is “strongest and more consistent responses”. In experiment [1] (iTCL of patient CD041051), the “IFN-γ response (in words)” value was “high response”. The “IFN-γ response (in words)” value in experiment [1] (iTCL of patient CD090401) is recorded as “intermediate IFN-γ levels”. For the same compound, the “IFN-γ production and proliferation” value in experiment [2] is “vigorously reacted”.
For PQPQPFLPQLPYPQPQS [AG11], the “Hierarchical clustering by intensity of IFN-γ responses (OD peptide / OD medium)” value in experiment [1] was “strongest and more consistent responses”.
As to PFRPQQPYPQPQPQY [Glia-20], in experiment [1], the “Number” value is given as “no responses”.
Still for that read-out and setting: in the case of SHIPGLERPSQQQPLPPQQTL [Glt(19–39)] it was “no intestinal T cell response”.

By IC50 is commonly meant the concentration that inhibits the measured activity by half.
